Data from ChEMBL document CHEMBL1145048, “Functionalized glycomers as growth inhibitors and inducers of apoptosis in human glioblastoma cells” (J Med Chem, 2003).

Experiments:
[1] = Glycomer activity determined as growth inhibition of human glioblastoma LN18 cells; assay type: functional, cell-based
Procedure, shortened: (§1)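 Cells grown 24 h with FCS, then 24 h without FCS, then exposed to glycomers at increasing concentrations in serum-free medium for 24 h. MTT at 0.2 mg/mL was added for the last 2 h, formazan was dissolved in 0.1 N HCl/2-propanol and read at 540 nm. Growth inhibition = treated/control MTT reduction. IC50 is the concentration giving 50% inhibition from dose–response curves. Triplicate, mean ± SD.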

[2] = Glycomer activity determined as growth inhibition of human glioblastoma LNZ308 cells; assay type: functional, cell-based; procedure, shortened: as §1
[3] = Apoptosis index was determined against human glioblastoma LNZ308 cells at 16 uM and total exposure time of 10 hours; assay type: functional
Procedure, shortened: (§2)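 Cells seeded to half confluence in DMEM-10% FCS for 24 h, then held 24 h without FCS before glycomer addition in serum-free medium. At the end of the incubation, histone-associated DNA fragments (mono- and oligonucleosomes) in still-adherent cells were measured by photometric ELISA (absorbance 405 nm). Apoptosis index = absorbance of treated / untreated wells, untreated set at 1.00. Done in triplicate.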

[4] = Efficacy index was evaluated as ratio of apoptosis index to MTT reduction for human glioblastoma LN18 cells at 11.3 uM concentration; assay type: functional, cell-based
Procedure, shortened: (§3)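 Cells grown 24 h with FCS, then deprived of FCS for 10 h, then exposed to glycomers for 12 h. In adherent cells, MTT reduction (540 nm), [3H]-thymidine incorporation (cpm) and nucleosome-fragment apoptosis index (treated vs control) were measured. Efficacy index = ratio of thymidine incorporation or apoptosis index to MTT reduction.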

[5] = Efficacy index was evaluated as ratio of inhibition of DNA synthesis (3HT incorporation) to inhibition of growth(MTT) for human glioblastoma LN18 cells at 0 uM concentration; assay type: functional, cell-based; procedure, shortened: as §3
[6] = Efficacy index was evaluated as ratio of apoptosis index to MTT reduction for human glioblastoma LN18 cells at 0 uM concentration; assay type: functional, cell-based; procedure, shortened: as §3
[7] = Efficacy index was evaluated as ratio of inhibition of DNA synthesis (3HT incorporation) to inhibition of growth(MTT) for human glioblastoma LN18 cells at 11.3 uM concentration; assay type: functional, cell-based; procedure, shortened: as §3
[8] = Efficacy index was evaluated as ratio of apoptosis index to MTT reduction for human glioblastoma LNZ308 cells at 22.5 uM concentration; assay type: functional, cell-based; procedure, shortened: as §3
[9] = Apoptosis index was determined against human glioblastoma LN18 cells at 16 uM after total exposure of 10 hours; assay type: functional; procedure, shortened: as §2
[10] = Efficacy index was evaluated as ratio of inhibition of DNA synthesis (3HT incorporation) to inhibition of growth(MTT) for human glioblastoma LN18 cells at 22.5 uM concentration; assay type: functional, cell-based; procedure, shortened: as §3
[11] = Efficacy index was evaluated as ratio of apoptosis index to MTT reduction for human glioblastoma LNZ308 cells at 0 uM concentration; assay type: functional, cell-based; procedure, shortened: as §3
[12] = Efficacy index was evaluated as ratio of inhibition of DNA synthesis (3HT incorporation) to inhibition of growth(MTT) for human glioblastoma LNZ308 cells at 11.3 uM concentration; assay type: functional, cell-based; procedure, shortened: as §3
[13] = Efficacy index was evaluated as ratio of inhibition of DNA synthesis (3HT incorporation) to inhibition of growth(MTT) for human glioblastoma LNZ308 cells at 0 uM concentration; assay type: functional, cell-based; procedure, shortened: as §3
[14] = Efficacy index was evaluated as ratio of inhibition of DNA synthesis (3HT incorporation) to inhibition of growth(MTT) for human glioblastoma LN18 cells at 4.5 uM concentration; assay type: functional, cell-based; procedure, shortened: as §3
[15] = Efficacy index was evaluated as ratio of apoptosis index to MTT reduction for human glioblastoma LNZ308 cells at 4.5 uM concentration; assay type: functional, cell-based; procedure, shortened: as §3
[16] = Efficacy index was evaluated as ratio of inhibition of DNA synthesis (3HT incorporation) to inhibition of growth(MTT) for human glioblastoma LNZ308 cells at 4.5 uM concentration; assay type: functional, cell-based; procedure, shortened: as §3
[17] = Efficacy index was evaluated as ratio of apoptosis index to MTT reduction for human glioblastoma LN18 cells at 22.5 uM concentration; assay type: functional, cell-based; procedure, shortened: as §3
[18] = Efficacy index was evaluated as ratio of apoptosis index to MTT reduction for human glioblastoma LN18 cells at 4.5 uM concentration; assay type: functional, cell-based; procedure, shortened: as §3
[19] = Efficacy index was evaluated as ratio of apoptosis index to MTT reduction for human glioblastoma LNZ308 cells at 11.3 uM concentration; assay type: functional, cell-based; procedure, shortened: as §3
[20] = Efficacy index was evaluated as ratio of inhibition of DNA synthesis (3HT incorporation) to inhibition of growth(MTT) for human glioblastoma LNZ308 cells at 22.5 uM concentration; assay type: functional, cell-based; procedure, shortened: as §3
[21] = Apoptosis index was determined against human glioblastoma LN18 cells at concentration of 11 uM after total exposure time of 15 hours; assay type: functional, cell-based; procedure, shortened: as §2
[22] = Apoptosis index was determined against human glioblastoma LNZ308 cells at concentration of 11 uM after total exposure time of 15 hours; assay type: functional, cell-based; procedure, shortened: as §2
[23] = Apoptosis index was determined against human glioblastoma LN18 cells at 25 uM after total exposure time of 24 hours; assay type: functional; procedure, shortened: as §2
[24] = Apoptosis index was determined against human glioblastoma LNZ308 cells at 25 uM after total exposure time of 24 hours; assay type: functional; procedure, shortened: as §2
[25] = Apoptosis index was determined against human glioblastoma LNZ308 cells at concentration of 25 uM after total exposure time of 24 hours; assay type: functional, cell-based; procedure, shortened: as §2
[26] = Apoptosis index was determined against human glioblastoma LN18 cells at concentration of 25 uM after total exposure time of 24 hours; assay type: functional, cell-based; procedure, shortened: as §2

CCCC(=O)O[C@@H]1[C@H](Oc2ccc(I)cc2)O[C@@H](COCc2ccccc2)[C@@H](O)[C@@H]1OC
IC50 ([1]; Homo sapiens, LN-18): > 50 µM | IC50 ([2]; Homo sapiens, LNZ308): > 50 µM

C=CCO[C@H]1[C@H](O)[C@H](COS(=O)(=O)c2cccc(C(F)(F)F)c2)O[C@@H](Oc2ccc(I)cc2)[C@H]1OC(=O)CC
Apoptosis index [3]: 8.97 | Efficacy index [4]: 3.51 | Efficacy index [5]: 16.2 | Efficacy index [6]: 0.93 | Efficacy index [7]: 0.23 | Efficacy index [8]: 5.09 | IC50 ([1]; Homo sapiens, LN-18): 7 µM | Apoptosis index [9]: 3.82 | Efficacy index [10]: 0.3 | Efficacy index [11]: 0.95 | IC50 ([2]; Homo sapiens, LNZ308): 11.5 µM | Efficacy index [12]: 1.23 | Efficacy index [13]: 9.79 | Efficacy index [14]: 4.87 | Efficacy index [15]: 0.99 | Efficacy index [16]: 5 | Efficacy index [17]: 9.6 | Efficacy index [18]: 1.19 | Efficacy index [19]: 2.03 | Efficacy index [20]: 0.24

C=CCO[C@H]1[C@H](O)[C@H](COCc2ccccc2)O[C@@H](Oc2ccc(I)cc2)[C@H]1OC(=O)CC
Efficacy index [4]: 4.85 | Efficacy index [5]: 16.2 | Efficacy index [6]: 0.93 | Efficacy index [7]: 0.09 | Apoptosis index [21]: 3.67 | Apoptosis index [22]: 0.91 | Efficacy index [8]: 2.32 | IC50 ([1]; Homo sapiens, LN-18): 11.5 µM | Efficacy index [10]: 0.58 | Efficacy index [11]: 0.95 | IC50 ([2]; Homo sapiens, LNZ308): 17.5 µM | Efficacy index [12]: 2.04 | Efficacy index [13]: 9.79 | Efficacy index [14]: 6.23 | Efficacy index [15]: 0.62 | Efficacy index [17]: 8.3 | Efficacy index [18]: 1.92 | Efficacy index [19]: 0.7 | Efficacy index [20]: 0.34

C=CCOC1C(O)C(CNS(=O)(=O)c2cccc(C(F)(F)F)c2)OC(Oc2ccc(I)cc2)C1O (stereo unspecified)
IC50 ([1]; Homo sapiens, LN-18): 16 µM | IC50 ([2]; Homo sapiens, LNZ308): 27 µM

C=CCO[C@H]1[C@H](O)[C@H](COS(=O)(=O)c2cccc(C(F)(F)F)c2)O[C@@H](Oc2ccc(I)cc2)[C@H]1OC(=O)C(C)C
IC50 ([1]; Homo sapiens, LN-18): 12.5 µM | Apoptosis index [23]: 1.1 | IC50 ([2]; Homo sapiens, LNZ308): 8.5 µM | Apoptosis index [24]: 1.09

C=CCO[C@H]1[C@H](O)[C@H](COCc2ccccc2)O[C@@H](Oc2ccc(I)cc2)[C@H]1OC(=O)C(C)C
IC50 ([1]; Homo sapiens, LN-18): > 50 µM | IC50 ([2]; Homo sapiens, LNZ308): > 50 µM

C=CCO[C@H]1[C@H](O)[C@H](COS(=O)(=O)c2cccc(C(F)(F)F)c2)O[C@H](Oc2ccc(I)cc2)[C@@H]1OC(=O)CCC
IC50 ([1]; Homo sapiens, LN-18): 25 µM | IC50 ([2]; Homo sapiens, LNZ308): 42 µM

CCCO[C@H]1[C@H](O)[C@H](COS(=O)(=O)c2cccc(C(F)(F)F)c2)O[C@@H](Oc2ccccc2)[C@H]1OC(=O)CCC
IC50 ([1]; Homo sapiens, LN-18): > 50 µM | IC50 ([2]; Homo sapiens, LNZ308): > 50 µM

C=CCO[C@H]1[C@@H](O)[C@H](COS(=O)(=O)c2cccc(C(F)(F)F)c2)O[C@@H](Oc2ccc(I)cc2)[C@H]1OC(=O)C(C)C
IC50 ([1]; Homo sapiens, LN-18): 18.5 µM | IC50 ([2]; Homo sapiens, LNZ308): 18 µM

C=CCO[C@H]1[C@H](O)[C@H](COCc2ccccc2)O[C@@H](Oc2ccc(Br)cc2)[C@H]1OC(=O)CCC
IC50 ([1]; Homo sapiens, LN-18): > 50 µM | IC50 ([2]; Homo sapiens, LNZ308): > 50 µM

C=CCO[C@H]1[C@H](O)[C@H](COS(=O)(=O)c2cccc(C(F)(F)F)c2)O[C@@H](Oc2ccc(Br)cc2)[C@H]1OC(=O)CCC
IC50 ([1]; Homo sapiens, LN-18): > 50 µM | IC50 ([2]; Homo sapiens, LNZ308): > 50 µM

C=CCOC1C(O)C(CNS(=O)(=O)c2cccc(C(F)(F)F)c2)OC(Oc2ccc(I)cc2)C1OC(=O)C(C)C (stereo unspecified)
IC50 ([1]; Homo sapiens, LN-18): 12.5 µM | IC50 ([2]; Homo sapiens, LNZ308): 7.5 µM

C=CCOC1C(O)C(CNS(=O)(=O)c2cccc(C(F)(F)F)c2)OC(Oc2ccc(I)cc2)C1OC(=O)CCC (stereo in doubt; 17a)
IC50 ([1]; ln18): 25 µM | IC50 ([2]; lnz308): 26 µM

C=CCOC1C(O)C(CNS(=O)(=O)c2cccc(C(F)(F)F)c2)OC(Oc2ccc(I)cc2)C1OC(=O)CCC (stereo in doubt; 10b)
IC50 ([1]; ln18): 6.5 µM | IC50 ([2]; Homo sapiens, LNZ308): 17.5 µM

C=CCO[C@H]1[C@H](O)[C@H](COCc2ccccc2)O[C@@H](Oc2ccc(I)cc2)[C@H]1OC(=O)CCC
IC50 ([1]; Homo sapiens, LN-18): 7.5 µM | IC50 ([2]; Homo sapiens, LNZ308): 11.5 µM | Apoptosis index [25]: 2.27 | Apoptosis index [26]: 1.6

C=CCO[C@H]1[C@H](O)[C@H](COS(=O)(=O)c2cccc(C(F)(F)F)c2)O[C@@H](Oc2ccc(I)cc2)[C@H]1OC(=O)CCc1ccccc1
IC50 ([1]; Homo sapiens, LN-18): > 50 µM | IC50 ([2]; Homo sapiens, LNZ308): > 50 µM
